Data: the RNAGym collection of RNA variant scans (doi:10.1126/science.aae0568)
Fewer inactive variants are shown than the library holds.

B1: tRNA (parent)
chain: GUUCCGUUGGCGUAAUGGUAACGCGUCUCCCUCCUAAGGAGAAGACUGCGGGUUCGAGUCCCGUACGGAACG

Variants of: B1
Experiment: yeast fitness relative to wild type (ratio to wild type); higher = fitter; tRNA-Arg(CCU), competitive growth, 37 C, YPD
Method in brief: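 Variants of the tRNA-Arg(CCU) gene, chemically synthesised with a 3% per-site mutation rate at 69 sites, were placed at the native genomic locus in Saccharomyces cerevisiae. The pooled strains were competed in YPD at 37°C for 24 hours in six parallel replicates. Gene amplicons from the start population and from each end population were read by 100-nucleotide paired-end sequencing. Darwinian fitness relative to wild type came from changes in genotype frequencies; genotypes needed ≥ 100 starting reads, and estimates < 0.5 were set to 0.5.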

First: C11A C55A C66A
Second: C5U C33U U54C G58A
The yeast fitness of the first is lower: no more than 0.5 for the first, 0.703 for the second.

A36C A45C G48A and C24A C27G U53C C55U cannot be ordered by yeast fitness: no more than 0.5 for the first, no more than 0.5 for the second.

C5G C30G C33G A37U C61G and C4G A14G G38A G56C A70G cannot be ordered by yeast fitness: no more than 0.5 for the first, no more than 0.5 for the second.

First: A20G C34A
Second: A43G G48C C55G
The yeast fitness of the first is higher: 0.69 for the first, 0.597 for the second.

Going from C4A A36G to A14G U53C G67C, the yeast fitness falls from 0.87 to no more than 0.5.

First: G17C G23U U28A C31G
Second: C4G G12C C33G G44C
The yeast fitness of the first is higher: 0.655 for the first, no more than 0.5 for the second.

Going from C49A A69C to C5U U7A A45G G67A, the yeast fitness falls from 0.709 to no more than 0.5.

Going from C22G G63A C66U to C11A C49A, the yeast fitness falls from 0.593 to no more than 0.5.

Compared with U8A C22U A69C A70C, G9C U13A G25A A40C G67C is lower in yeast fitness: 0.595 for the first, no more than 0.5 for the second.

Compared with A40U G44C U64C, U16C C30U C46A is lower in yeast fitness: 0.944 for the first, 0.768 for the second.

C5G U8C A15G C29A G39A and U16C C60G A65G cannot be ordered by yeast fitness: no more than 0.5 for the first, no more than 0.5 for the second.

Going from U3C C4A A65C to U7A G23A C24U U35A C60A, the yeast fitness rises from 0.62 to 0.632.

Going from A14G G38A C60U G67C to C29A A70C, the yeast fitness rises from no more than 0.5 to 0.635.

U3A C24G C29A G50C A57C and A21U G52C cannot be ordered by yeast fitness: no more than 0.5 for the first, no more than 0.5 for the second.

C11U A40C G51A C61U A69C and G6A A36U A37G A40C C66U cannot be ordered by yeast fitness: no more than 0.5 for the first, no more than 0.5 for the second.

Going from G25A U26A C31U G38A A42G A43U G67C to U3A G67C, the yeast fitness rises from 0.613 to 0.827.

Compared with U16A C55A, C55U G63A is lower in yeast fitness: 0.699 for the first, 0.643 for the second.

First: A21G A42C A43U G56C C66U
Second: C11G C29G C49U G63A
The yeast fitness of the first is higher: 0.598 for the first, no more than 0.5 for the second.

A20C C24G C27A G44A and A20G C27U A37U cannot be ordered by yeast fitness: no more than 0.5 for the first, no more than 0.5 for the second.

Compared with G41C G67A, A20U G38C G50C A65C is lower in yeast fitness: 0.89 for the first, no more than 0.5 for the second.

U16A C27U G38A and A20C A21C G23C C30G A65U C66U cannot be ordered by yeast fitness: no more than 0.5 for the first, no more than 0.5 for the second.

C29A A65U G67A and G10C C24U C34U A36U C46A A69C cannot be ordered by yeast fitness: 0.5 for the first, no more than 0.5 for the second.

A42G C49U A65U and U13C C22A U32A A36G A43U cannot be ordered by yeast fitness: no more than 0.5 for the first, no more than 0.5 for the second.

U3A G10C A36U A40C A57C and U2A U28A A37C C66U cannot be ordered by yeast fitness: no more than 0.5 for the first, no more than 0.5 for the second.

G17C A42G A70G and U7C G25C C30G C33U A45G U47G G50C G63A cannot be ordered by yeast fitness: no more than 0.5 for the first, no more than 0.5 for the second.

C5A C22A A36U A40U and C33A U54C C55G cannot be ordered by yeast fitness: no more than 0.5 for the first, no more than 0.5 for the second.

U8G A45U G50A A69C and G23A C33G A70U cannot be ordered by yeast fitness: no more than 0.5 for the first, no more than 0.5 for the second.

First: U47A
Second: U7G U35G
The yeast fitness of the first is higher: 0.99 for the first, 0.536 for the second.

C5G G9C A43G A69G and C4U G18C G50A cannot be ordered by yeast fitness: no more than 0.5 for the first, no more than 0.5 for the second.

Going from U3A A15G G48C to G10C C46U C66U, the yeast fitness falls from 0.595 to 0.561.

C4A G12C A21C C22G C55A C60U C62G A69C and C27G A37G G52U cannot be ordered by yeast fitness: no more than 0.5 for the first, no more than 0.5 for the second.

Compared with C5U C11U C29U C30G A70C, A40C A57U is higher in yeast fitness: no more than 0.5 for the first, 0.789 for the second.

U19G A20U U53A G56A A65U and C27G G38C C49G A70G cannot be ordered by yeast fitness: no more than 0.5 for the first, no more than 0.5 for the second.

Compared with A40U U47C A69U, U28A C29G G51A G56A G67C is lower in yeast fitness: 0.815 for the first, 0.585 for the second.

A21C U59A A65U and C11G U16G G38C G68A cannot be ordered by yeast fitness: no more than 0.5 for the first, no more than 0.5 for the second.

Going from G12C A20U C30U C55U C66U to U26C G51A, the yeast fitness rises from 0.551 to 0.774.

First: A45C G67A
Second: U16G C27G
The yeast fitness of the first is higher: 0.814 for the first, 0.639 for the second.

Going from U3A A57G to U3C C4G A42G, the yeast fitness falls from 0.776 to 0.57.

First: C22G C24A
Second: C4A A14U
The yeast fitness of the first is lower: 0.673 for the first, 0.698 for the second.

First: C4A C31U A42C C66A
Second: G9C C31A
The yeast fitness of the first is lower: 0.523 for the first, 0.685 for the second.

Going from A15G C31G to C11U C34G G50C, the yeast fitness falls from 0.852 to 0.576.

First: A20G G51C G67A
Second: G58A C62U G63A
The yeast fitness of the first is lower: 0.534 for the first, 0.621 for the second.

A15G C55G G56U G68C and U2G A21C C22U C31U C33U C62A cannot be ordered by yeast fitness: no more than 0.5 for the first, no more than 0.5 for the second.

Going from A45C G48A G67A to C29G C31U A37U C62U A70G, the yeast fitness falls from 0.829 to no more than 0.5.

First: G50C G56A
Second: C33G A42G G52A C62A A70U
The yeast fitness of the first is higher: 0.635 for the first, 0.589 for the second.

U3C C11U C29U G67A A70U and C5G A14C G18A A43G A45C C46U A57G cannot be ordered by yeast fitness: no more than 0.5 for the first, no more than 0.5 for the second.

First: C24G C33G U53C C55U
Second: A21C C27U C33A A37C
The yeast fitness of the first is higher: 0.567 for the first, 0.554 for the second.

First: U7C G10A G50C
Second: C11A C22U U26G A40U G48C
The yeast fitness of the first is lower: no more than 0.5 for the first, 0.537 for the second.

U7C A37C C61G and U7A G9A G17A C24A cannot be ordered by yeast fitness: no more than 0.5 for the first, no more than 0.5 for the second.

Compared with C4G C30A C49G A65C, C24U G44A C66A is higher in yeast fitness: no more than 0.5 for the first, 0.563 for the second.

C11U U19C A20U A42C A65C A69U and C27U G38A G68C cannot be ordered by yeast fitness: no more than 0.5 for the first, no more than 0.5 for the second.

G38C C46G G51C A57C C61U and U2A G9A C33A G68A cannot be ordered by yeast fitness: no more than 0.5 for the first, no more than 0.5 for the second.

C22U A42G U54C C55G A70U and U3A C27G C31U C33U A42C C66U A70C cannot be ordered by yeast fitness: no more than 0.5 for the first, no more than 0.5 for the second.

A20C C24G A37G and G10C G18C A42G G68A cannot be ordered by yeast fitness: no more than 0.5 for the first, no more than 0.5 for the second.

Going from G6A A42U C62A to A21G A36G G38C C49U, the yeast fitness falls from 0.53 to no more than 0.5.

First: A37C A42C C46A A70C
Second: G25A C29U C66U
The yeast fitness of the first is lower: no more than 0.5 for the first, 0.747 for the second.

C5A A21C C30G C34U G38C C49U and G10C G17A U35G cannot be ordered by yeast fitness: no more than 0.5 for the first, no more than 0.5 for the second.

First: U2C G18C A21G C27A C30U G38A
Second: C4A U7G G12C
The yeast fitness of the first is lower: no more than 0.5 for the first, 0.549 for the second.

Going from G18A C33U C46G to A14G G58C A70U, the yeast fitness rises from 0.634 to 0.892.

Going from C11A U13A to U3C C34A G44A G52A C55U, the yeast fitness falls from 0.603 to 0.562.

Compared with C22U A40G A43U C46G C49G, A15G G23A G48A is higher in yeast fitness: no more than 0.5 for the first, 0.675 for the second.

C5U C11G C34U A42C C61A A70U and C4G G9A C49A C55U cannot be ordered by yeast fitness: no more than 0.5 for the first, no more than 0.5 for the second.

First: C29U G44C A57U
Second: C5U C27A A42U C49G C60A
The yeast fitness of the first is lower: 0.635 for the first, 0.817 for the second.

First: C22A U28G G58C
Second: U8G U26A C31U
The yeast fitness of the first is lower: no more than 0.5 for the first, 0.52 for the second.

First: C5G C31A A45U
Second: C27G G39A C66U G67A
The yeast fitness of the first is higher: 0.584 for the first, no more than 0.5 for the second.

C34U A42C G56C and U8C G18C A21C U47A G48C U54G A65C cannot be ordered by yeast fitness: no more than 0.5 for the first, no more than 0.5 for the second.

Going from G10C G68U to A15C U19A C24G C34G C46U C61A A70U, the yeast fitness falls from 0.693 to 0.639.

C11A G25A A43G A65C and C29U C49G C60A cannot be ordered by yeast fitness: no more than 0.5 for the first, no more than 0.5 for the second.

A20G C34G A37C C66U and C4G A21U U28A C30G cannot be ordered by yeast fitness: no more than 0.5 for the first, no more than 0.5 for the second.

Going from U2C A65G G68A A69C to G39C C46U G56A, the yeast fitness rises from 0.563 to 0.694.

G9C G12A G48C C62A and A14C A15C A21U A57G cannot be ordered by yeast fitness: no more than 0.5 for the first, no more than 0.5 for the second.

First: U2C U47A A70G
Second: U8A C30A A65G
The yeast fitness of the first is higher: 1.15 for the first, 0.543 for the second.

First: C34U U35G G38A C62U A65C G67A
Second: C5U C29U A43G
The yeast fitness of the first is lower: no more than 0.5 for the first, 0.632 for the second.

Compared with C11U U19A U32A A37U, C11U C22A is higher in yeast fitness: no more than 0.5 for the first, 0.882 for the second.

First: A40C G52C C66U G67A
Second: G23C C61U C66G A70U
The yeast fitness of the first is lower: no more than 0.5 for the first, 0.562 for the second.

Compared with A20G A37U, C46G C55G is lower in yeast fitness: 0.795 for the first, 0.722 for the second.

Going from C11G C49U C62U to C5A C31U A37C, the yeast fitness rises from 0.535 to 0.561.

Compared with A20U C31G, A15U G38C G39A A43C C61U is lower in yeast fitness: 0.865 for the first, no more than 0.5 for the second.

First: U8A A14C C49G A70U
Second: A15C A21C C27G C62U
The yeast fitness of the first is lower: 0.515 for the first, 0.534 for the second.

U7C A40G G52A A65C and C5U G41A G52A cannot be ordered by yeast fitness: no more than 0.5 for the first, no more than 0.5 for the second.

Going from U3C U26C G44C U54A to C4U A45C A69U, the yeast fitness rises from no more than 0.5 to 0.822.

Going from C24U A40G to C22A C33A G39C, the yeast fitness falls from 0.72 to no more than 0.5.

C46G G48C A65U G68A and U13G U32C C33U C62U A65G cannot be ordered by yeast fitness: no more than 0.5 for the first, no more than 0.5 for the second.

With A20C G44A C60A G67A the yeast fitness was no more than 0.5.
